# pIC50: −log10 of the molar value. The source made the active and inactive calls. No cut-off for these calls is given here.
# System: Plasmodium falciparum
# Assay: Antiplasmodial activity against chloroquine-sensitive Plasmodium falciparum D10 infected in human RBCs after 72 hrs by parasite lactate dehydrogenase assay
# Type: functional, organism-based
# Details: D10, 72 h
# Summary of the method: (§1)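 Asynchronous cultures (parasitemia 1−1.5%, 1% final hematocrit) in human type A-positive RBCs, RPMI 1640 with 1% AlbuMax, hypoxanthine, Hepes and glutamine. Exposed to serial dilutions (DMSO <1% final) for 72 h at 37 °C under 1% O₂/5% CO₂/94% N₂. Growth read as pLDH activity at OD₆₅₀ (modified Makler method).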
row,Structure (SMILES),pIC50
1,O=c1c2ccc(Nc3ccnc4cc(Cl)ccc34)cc2ncn1Cc1ccccc1,< 6.00
2,CCCN1COc2cc(Nc3ccnc4cc(Cl)ccc34)ccc2C1,7.68
3,CCn1cnc2cc(Nc3ccnc4cc(Cl)ccc34)ccc2c1=O,< 6.00
4,O=c1c2ccc(Nc3ccnc4cc(Cl)ccc34)cc2ncn1Cc1ccc(CN2CCCC2)cc1,7.51
5,CCN1CNc2cc(Nc3ccnc4cc(Cl)ccc34)ccc2C1,7.96
6,CCCN1CNc2cc(Nc3ccnc4cc(Cl)ccc34)ccc2C1,7.68
7,CCN1COc2cc(Nc3ccnc4cc(Cl)ccc34)ccc2C1,7.64
8,CCN(CC)Cc1ccc(Nc2ccnc3cc(Cl)ccc23)cc1O [ISOQUINE],7.57

# System: not listed separately
# Assay: Chemical stability of the compound at pH 7.4
# Type: physicochemical
# Details: buffer
row,Structure (SMILES),Stability
1,CCCN1CNc2cc(Nc3ccnc4cc(Cl)ccc34)ccc2C1,100%

# System: not listed separately
# Assay: Aqueous solubility of the compound in water at pH 7.4 after 24 hrs
# Type: physicochemical
# Details: water, pH 7.4
# Summary of the method: (§2)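 Prepared from 10 mM DMSO stock as 250 μM in 50 mM acetic acid (pH 3) or 50 mM ammonium acetate (pH 7.4), 2.5% DMSO final, in filter plates. Filtrate diluted 1:2 and run on UPLC/UV/TOF-MS at 254 nm. Solubility from sample UV area versus a 250 μM standard in acetonitrile/buffer.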
row,Structure (SMILES),solubility at 24 h
1,CCCN1CNc2cc(Nc3ccnc4cc(Cl)ccc34)ccc2C1,53 µM

# System: not listed separately
# Assay: Chemical stability of the compound at pH 7.4 at 37 degC measured for 24 hrs by NMR analysis
# Type: physicochemical
# Details: buffer, pH 7.4, 24 h
row,Structure (SMILES),Stability
1,CCN1CNc2cc(Nc3ccnc4cc(Cl)ccc34)ccc2C1,Stable
2,CCCN1CNc2cc(Nc3ccnc4cc(Cl)ccc34)ccc2C1,Stable

# System: not listed separately
# Assay: Cytotoxicity against mouse NIH/3T3 cells assessed as cell viability after 24 hrs by neutral red uptake assay
# Type: cell-based, NIH3T3
# Details: read-out: TC50
# Summary of the method: (§3)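 NIH3T3 cells grown in DMEM and HepG2 in EMEM, both with 10% FCS, glutamine/penicillin/streptomycin and non-essential amino acids, 37 °C, 5% CO₂. Cells trypsinized at confluence and resuspended. Viability by neutral red uptake after 24 h exposure. Student's t test, p < 0.05.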
row,Structure (SMILES),CC50 at 24 h
1,CCCN1CNc2cc(Nc3ccnc4cc(Cl)ccc34)ccc2C1,17 µM
2,CCN1COc2cc(Nc3ccnc4cc(Cl)ccc34)ccc2C1,29 µM

# System: not listed separately
# Assay: Cytotoxicity against human HepG2 cells assessed as cell viability after 24 hrs by neutral red uptake assay
# Type: cell-based
# Details: read-out: TC50
# Summary of the method: as §3
row,Structure (SMILES),CC50 at 24 h
1,CCCN1CNc2cc(Nc3ccnc4cc(Cl)ccc34)ccc2C1,5.7 µM
2,CCN1COc2cc(Nc3ccnc4cc(Cl)ccc34)ccc2C1,6 µM

# System: not listed separately
# Assay: Intrinsic clearance in rat liver microsomes at 1 uM
# Type: ADME, Microsome
# Details: read-out: CLH
# Summary of the method: (§4)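 Substrate at 1 μM with 0.2 mg/mL mouse or rat liver microsomal protein in 100 mM phosphate, pH 7.4. Reaction started with NADPH regenerating system (1 mM NADPH, 10 mM G6P, 0.4 U/mL G6PDH) and stopped with acetonitrile at intervals over 0−45 min, in duplicate. HPLC-MS depletion fitted monoexponentially; Clint = k × V/P.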
row,Structure (SMILES),microsomal CLint at 1 µM
1,CCCN1CNc2cc(Nc3ccnc4cc(Cl)ccc34)ccc2C1,121 µL/min/mg

# System: not listed separately
# Assay: Chemical stability of the compound at pH 2 at 37 degC measured for 24 hrs by NMR analysis
# Type: physicochemical
# Details: buffer, pH 2, 24 h
row,Structure (SMILES),Stability
1,CCN1CNc2cc(Nc3ccnc4cc(Cl)ccc34)ccc2C1,Stable
2,CCCN1CNc2cc(Nc3ccnc4cc(Cl)ccc34)ccc2C1,Stable

# Molecular target: T1, Chloroquine resistance transporter (Plasmodium falciparum) (UniProt Q9N623)
# T1 sequence (whole entry): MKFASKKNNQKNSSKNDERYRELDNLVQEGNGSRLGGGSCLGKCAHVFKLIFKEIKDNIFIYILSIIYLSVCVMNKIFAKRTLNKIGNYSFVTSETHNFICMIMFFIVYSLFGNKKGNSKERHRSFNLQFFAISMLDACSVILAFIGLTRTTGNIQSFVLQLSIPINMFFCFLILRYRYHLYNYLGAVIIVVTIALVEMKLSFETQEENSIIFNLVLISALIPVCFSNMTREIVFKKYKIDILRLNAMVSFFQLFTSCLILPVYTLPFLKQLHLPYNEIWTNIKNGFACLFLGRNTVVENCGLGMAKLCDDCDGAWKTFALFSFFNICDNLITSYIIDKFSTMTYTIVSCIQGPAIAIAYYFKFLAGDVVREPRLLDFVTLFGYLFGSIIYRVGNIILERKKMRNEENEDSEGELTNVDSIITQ
# Assay: Inhibition of chloroquine-resistant Plasmodium falciparum Dd2 CRT expressed in Xenopus laevis oocytes assessed as reduction in [3H]-chloroquine uptake at 100 uM after 1.5 to 2 hrs
# Type: cell-based
# Details: Oocyte
# Summary of the method: (§5)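 Oocytes injected with Dd2 or D10 PfCRT cRNA (20 ng per oocyte). Compound at 100 μM extracellular. [³H]CQ (0.3 μM) uptake measured 3−5 days post-injection over 1.5−2 h at 27.5 °C, in pH 6.0 medium containing 15 μM unlabeled CQ. 10 oocytes per treatment, five experiments. Compared by ANOVA with Tukey's test.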
row,Structure (SMILES),inhibition
1,CCCN1CNc2cc(Nc3ccnc4cc(Cl)ccc34)ccc2C1,Active

# Molecular target: T1, Chloroquine resistance transporter (Plasmodium falciparum)
# Assay: Inhibition of chloroquine-sensitive Plasmodium falciparum D10 CRT expressed in Xenopus laevis oocytes assessed as [3H]-chloroquine uptake at 100 uM after 1.5 to 2 hrs
# Type: cell-based
# Details: Oocyte
# Summary of the method: as §5
row,Structure (SMILES),inhibition
1,CCCN1CNc2cc(Nc3ccnc4cc(Cl)ccc34)ccc2C1,inactive

# System: Plasmodium falciparum
# Assay: Antiplasmodial activity against chloroquine-resistant Plasmodium falciparum W2 infected in human RBCs after 72 hrs by parasite lactate dehydrogenase assay
# Type: functional, organism-based
# Details: W2, 72 h
# Summary of the method: as §1
row,Structure (SMILES),pIC50
1,O=c1c2ccc(Nc3ccnc4cc(Cl)ccc34)cc2ncn1Cc1ccccc1,< 6.00
2,CCCN1COc2cc(Nc3ccnc4cc(Cl)ccc34)ccc2C1,7.40
3,CCn1cnc2cc(Nc3ccnc4cc(Cl)ccc34)ccc2c1=O,< 6.00
4,O=c1c2ccc(Nc3ccnc4cc(Cl)ccc34)cc2ncn1Cc1ccc(CN2CCCC2)cc1,7.08
5,CCN1CNc2cc(Nc3ccnc4cc(Cl)ccc34)ccc2C1,7.22
6,CCCN1CNc2cc(Nc3ccnc4cc(Cl)ccc34)ccc2C1,7.28
7,CCN1COc2cc(Nc3ccnc4cc(Cl)ccc34)ccc2C1,7.14
8,CCN(CC)Cc1ccc(Nc2ccnc3cc(Cl)ccc23)cc1O [ISOQUINE],7.51

# System: not listed separately
# Assay: Intrinsic clearance in mouse liver microsomes at 1 uM
# Type: ADME, Microsome
# Details: read-out: CLH
# Summary of the method: as §4
row,Structure (SMILES),microsomal CLint at 1 µM
1,CCCN1CNc2cc(Nc3ccnc4cc(Cl)ccc34)ccc2C1,219 µL/min/mg

# Molecular target: Potassium voltage-gated channel subfamily H member 2 (Rattus norvegicus)
# Assay: Inhibition of rat ERG after 2 to 3 days by patch clamp assay
# Details: not given
row,Structure (SMILES),pIC50
1,CCCN1CNc2cc(Nc3ccnc4cc(Cl)ccc34)ccc2C1,7.66

# Same assay, conditions: rat
row,Structure (SMILES),inhibition (INH)
1,CCCN1CNc2cc(Nc3ccnc4cc(Cl)ccc34)ccc2C1,Dose-dependent effect

# System: Plasmodium berghei
# Assay: Antiplasmodium activity against chloroquine-sensitive Plasmodium berghei ANKA infected in BALB/c mouse assessed as decrease in parasitemia at 50 mg/kg, ip administered until day 4 measured 24 hrs post last dose by Giemsa staining
# Type: functional, organism-based
# Set-up: dose 50 mg/kg
# Details: not given
# Summary of the method: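 Peters 4-day test, P. berghei ANKA, female 5-week-old BALB/c mice infected ip with 2 × 10⁷ parasitized erythrocytes. Single group of six mice given 50 mg/kg ip daily, starting 4 h post-infection through day 4. Parasitemia counted on Giemsa tail-blood smears 24 h after final treatment.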
row,Structure (SMILES),Activity
1,CCN1COc2cc(Nc3ccnc4cc(Cl)ccc34)ccc2C1,Active

# System: not listed separately
# Assay: Aqueous solubility of the compound in water at pH 3 after 24 hrs
# Type: physicochemical
# Details: not given
# Summary of the method: as §2
row,Structure (SMILES),solubility at 24 h
1,CCCN1CNc2cc(Nc3ccnc4cc(Cl)ccc34)ccc2C1,231 µM

# System: not listed separately
# Assay: Chemical stability of the compound at pH 7.4 at 37 degC by NMR analysis
# Type: physicochemical
# Details: buffer
row,Structure (SMILES),Stability
1,CCCN1COc2cc(Nc3ccnc4cc(Cl)ccc34)ccc2C1,Stable
2,CCN1COc2cc(Nc3ccnc4cc(Cl)ccc34)ccc2C1,Stable

# System: not listed separately
# Assay: Chemical stability of the compound at pH 2 at 37 degC after 1 hr by NMR analysis
# Type: physicochemical
# Details: buffer, pH 2, 1 h
row,Structure (SMILES),Stability
1,CCCN1COc2cc(Nc3ccnc4cc(Cl)ccc34)ccc2C1,Unstable
2,CCN1COc2cc(Nc3ccnc4cc(Cl)ccc34)ccc2C1,Unstable

# System: Plasmodium berghei
# Assay: Antiplasmodium activity against chloroquine-sensitive Plasmodium berghei ANKA infected in BALB/c mouse assessed as decrease in parasitemia administered as po until day 4 measured 24 hrs post last dose by Giemsa staining
# Type: functional
# Details: not given
# Summary of the method: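 P. berghei ANKA in female 5-week-old BALB/c mice (19 g), infected ip with 2 × 10⁷ parasitized erythrocytes. Fresh aqueous stocks (100 mg/mL) diluted 1.5-fold to give 6−7 doses from 4.4 to 50 mg/kg, given once daily by oral gavage starting 4 h post-infection through day 4. Parasitemia read from Giemsa tail-blood smears 24 h after last dose. ED50 from four-parameter logistic fit.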
row,Structure (SMILES),ED50
1,CCCN1CNc2cc(Nc3ccnc4cc(Cl)ccc34)ccc2C1,8.74 mg/kg

# Species: Oryctolagus cuniculus
# Assay: Inhibition of rabbit kidney Na+/K+ ATPase hydrolytic activity assessed as inorganic phosphate production at 10 uM by malachite green staining-based colorimetric assay
# Details: not given
# Summary of the method: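 Na⁺,K⁺-ATPase membrane fragments prepared from rabbit kidney outer medulla and used at about 1 μg/mL protein. Buffer: 25 mM MOPS pH 7.0, 100 mM NaCl, 20 mM KCl, 3 mM MgCl₂. Test agent at 10 μM, with ouabain as reference. Pi release measured by malachite green colorimetry.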
row,Structure (SMILES),inhibition
1,CCCN1CNc2cc(Nc3ccnc4cc(Cl)ccc34)ccc2C1,35%

# System: not listed separately
# Assay: Chemical stability in DMSO/D2O mixture solution at 25 degC by NMR analysis
# Type: physicochemical
# Details: not given
row,Structure (SMILES),Stability
1,CCCN1COc2cc(Nc3ccnc4cc(Cl)ccc34)ccc2C1,Stable
2,CCN1COc2cc(Nc3ccnc4cc(Cl)ccc34)ccc2C1,Stable

# System: CYP3A4
# Assay: Metabolic stability in human liver microsomes assessed as compound ramining after 1 hr in presence of human recombinant CYP3A4
# Type: ADME, Microsome
# Details: in the assay text read “assessed” for “in human liver microsomes assessed”, read-out: Stability
# Summary of the method: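 Substrate at 1 μM final (0.25% organic solvent) incubated 1 h at 37 °C with recombinant hCYP3A4 (20 pmol/mL), with or without NADPH regenerating system. Stopped with acetonitrile. Result is % remaining from MS peak area with NADPH relative to without. CV typically within 10%.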
row,Structure (SMILES),remaining at 1 h
1,CCCN1CNc2cc(Nc3ccnc4cc(Cl)ccc34)ccc2C1,43%

# System: Plasmodium falciparum
# Assay: Resistant index, ratio of IC50 for chloroquine-resistant Plasmodium falciparum W2 to IC50 for chloroquine-sensitive Plasmodium falciparum D10
# Type: functional
# Details: not given
row,Structure (SMILES),Ratio IC50
1,CCCN1COc2cc(Nc3ccnc4cc(Cl)ccc34)ccc2C1,2
2,O=c1c2ccc(Nc3ccnc4cc(Cl)ccc34)cc2ncn1Cc1ccc(CN2CCCC2)cc1,2.7
3,CCN1CNc2cc(Nc3ccnc4cc(Cl)ccc34)ccc2C1,5.4
4,CCCN1CNc2cc(Nc3ccnc4cc(Cl)ccc34)ccc2C1,2.5
5,CCN1COc2cc(Nc3ccnc4cc(Cl)ccc34)ccc2C1,3.1
6,CCN(CC)Cc1ccc(Nc2ccnc3cc(Cl)ccc23)cc1O [ISOQUINE],1.1

# — ChEMBL document CHEMBL2176916, “Mimicking the intramolecular hydrogen bond: synthesis, biological evaluation, and molecular modeling of benzoxazines and quinazolines as potential antimalarial agents” (J Med Chem, 2012)
